Experimental data taken from ChEMBL document CHEMBL3872233, “Topical Treatment of Leishmania tropica Infection Using (-)-α-Bisabolol Ointment in a Hamster Model: Effectiveness and Safety Assessment” (J Nat Prod, 2016).

Legend:
Leishmania tropica [1] = assay: (§1) Antileishmanial activity against Leishmania tropica MHOM/MA/1988/LEM1314 promastigotes infected in Syrian hamster assessed as reduction in lesion thickness at 2 mg/kg administered intralesionally once daily on footpad for 3 weeks starting at week 7 post infection measured 1 week post last dose relative to control; format: functional, organism-based; set-up: scale not given: the % may be the effect or the level left
In short: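 L. tropica stationary-phase promastigotes (3 × 10^7 in 50 μL PBS) injected into the left hind footpad. Treatment began at week 7 (+75% footpad thickness) and ran daily for 21 days, n = 10/group. Routes were 50 mg ointment on the lesion (cetyl alcohol/lanolin/petrolatum base), gavage in olive oil, or intralesional meglumine antimoniate 2 mg SbV/kg. Lesion thickness was measured weekly against base-only ointment; sacrifice was 1 week after the last dose.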

Leishmania tropica [2] = assay: as §1, with “parasite load in foodpad skin” for “lesion thickness”, “dose by qPCR analysis” for “dose”; format: functional, organism-based; set-up: scale not given: the % may be the effect or the level left
In short: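 Hamsters were infected in the footpad and treated daily for 21 days from week 7 post-infection, n = 10/group, and sacrificed 1 week after the last dose. Footpad skin, liver and spleen DNA was assayed by L. tropica-specific TaqMan qPCR (chromosome 29 target), in triplicate with 50 ng DNA per 25 μL reaction. Load was interpolated from Ct on a calibration curve of promastigote DNA, relative to base-ointment controls.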

## Meglumine antimoniate; Glucantime
Leishmania tropica [1]
  Activity: 3.2%
Leishmania tropica [2]
  Activity: 73%
